Results: article PMC3355950 (The Journal of Neuroscience, 2012)
Each block holds one compound with its values, some of them ahead of it.

Legend:
GluN1/GluN2A = GluN1/GluN2A (Rattus norvegicus, UniProt P35439+Q00959); test: Whole-cell voltage-clamp recordings, HEK293 cells, rapid solution exchange; type: cell-based; conditions: 50 μM glutamate
Procedure, shortened: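 HEK293 cells were plated on poly-D-lysine coverslips about 48 h ahead and calcium-phosphate cotransfected with GluN1, GluN2A and GFP (1:1:1). 200 μM D,L-APV and 200 μM 7-chlorokynurenic acid were added after transfection. Whole-cell recording was done about 24 h later at −60 mV and 23°C on lifted cells with piezo-driven theta-glass exchange.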

[1] = system: GluN2B-containing NMDA receptors; conditions: ref Williams, 1993; cited from earlier work
[2] = brief application (10 ms) of 1000 μM glycine, antagonist 0.3 μM

GluN1/GluN2A, sequence (Q00959 23-1464, other chains not shown): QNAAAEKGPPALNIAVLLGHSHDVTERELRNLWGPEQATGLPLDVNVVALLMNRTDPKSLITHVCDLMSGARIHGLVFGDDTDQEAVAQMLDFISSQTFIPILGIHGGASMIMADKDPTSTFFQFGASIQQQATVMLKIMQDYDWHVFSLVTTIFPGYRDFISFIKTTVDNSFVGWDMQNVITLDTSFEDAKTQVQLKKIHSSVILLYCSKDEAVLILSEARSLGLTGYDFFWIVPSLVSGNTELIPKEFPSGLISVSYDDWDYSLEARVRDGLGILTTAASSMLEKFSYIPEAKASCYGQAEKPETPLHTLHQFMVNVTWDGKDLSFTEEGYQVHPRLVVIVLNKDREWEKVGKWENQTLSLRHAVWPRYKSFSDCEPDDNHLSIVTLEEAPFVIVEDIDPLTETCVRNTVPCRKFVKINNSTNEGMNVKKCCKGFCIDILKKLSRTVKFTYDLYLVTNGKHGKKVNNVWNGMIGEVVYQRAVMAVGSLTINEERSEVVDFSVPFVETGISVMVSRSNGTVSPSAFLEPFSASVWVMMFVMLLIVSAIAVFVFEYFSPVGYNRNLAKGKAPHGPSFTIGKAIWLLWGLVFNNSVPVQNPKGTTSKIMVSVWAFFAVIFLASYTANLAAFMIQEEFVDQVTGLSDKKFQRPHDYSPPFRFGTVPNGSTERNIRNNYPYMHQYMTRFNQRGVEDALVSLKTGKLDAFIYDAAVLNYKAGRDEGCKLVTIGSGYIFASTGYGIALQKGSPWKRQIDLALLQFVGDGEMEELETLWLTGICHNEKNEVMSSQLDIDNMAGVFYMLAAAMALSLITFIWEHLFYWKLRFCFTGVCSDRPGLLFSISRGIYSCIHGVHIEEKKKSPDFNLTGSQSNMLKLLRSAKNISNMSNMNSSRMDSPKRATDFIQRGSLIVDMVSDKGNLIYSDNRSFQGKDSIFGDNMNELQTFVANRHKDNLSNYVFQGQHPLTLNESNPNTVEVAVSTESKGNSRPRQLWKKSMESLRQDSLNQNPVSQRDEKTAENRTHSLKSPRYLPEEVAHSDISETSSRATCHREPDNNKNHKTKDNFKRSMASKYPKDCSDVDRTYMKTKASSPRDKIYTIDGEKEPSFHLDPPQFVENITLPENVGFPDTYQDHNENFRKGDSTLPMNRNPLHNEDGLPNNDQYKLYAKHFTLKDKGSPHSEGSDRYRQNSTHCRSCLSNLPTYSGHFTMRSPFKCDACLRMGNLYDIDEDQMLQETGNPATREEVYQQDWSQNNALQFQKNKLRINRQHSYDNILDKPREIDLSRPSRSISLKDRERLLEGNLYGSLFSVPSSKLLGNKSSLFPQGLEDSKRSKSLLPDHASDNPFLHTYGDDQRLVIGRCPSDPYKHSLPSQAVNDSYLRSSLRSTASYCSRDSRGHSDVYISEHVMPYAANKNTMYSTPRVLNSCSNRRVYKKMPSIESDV

% fast (GluN1/GluN2A; [2]): 34 ± 6% | τfast (GluN1/GluN2A; [2]): 46 ± 7 ms | τslow (GluN1/GluN2A; [2]): 158 ± 10 ms | deactivation time constant, mono-exponential fit (τslow) (GluN1/GluN2A; long application (5 seconds) of 1000 μM glycine, antagonist 0.3 μM): 128 ± 14 ms
SMILES: O=C(O)c1cc(O)c2ccc(Cl)cc2n1 [7CKA, 7-chlorokynurenic acid]

SMILES: O=C(O)c1cc(O)c2c(Cl)cc(Cl)cc2n1 [DCKA, 7,5-dichlorokynurenic acid]
Peak response to a brief glycine application (GluN1/GluN2A; 0.3 μM, 1 mM glycine 10 ms): 43 ± 13 % of control | Effect on deactivation time course (GluN1/GluN2A; 0.3 μM, brief (10 ms) or long (5 seconds) 1 mM glycine): did not alter the deactivation time course

SMILES: CC(C(O)c1ccc(O)cc1)N1CCC(Cc2ccccc2)CC1 (stereo not shown) [ifenprodil]
selectivity for GluN2B-containing NMDA receptors [1]: over 500 fold
